A short description of assay [1]: Inhibition of Escherichia coli DNA dependent RNA polymerase assessed as inhibition of [14C]UTP incorporation after 15 mins by liquid scintillation counting.
Assay [2] relates to Staphylococcus aureus. Kind of assay: Antibacterial activity against Staphylococcus aureus. Type of assay: functional.
Assay [3] can be described thus: Inhibition of Escherichia coli DNA dependent RNA polymerase after 2 hrs by SYBR Green-based spectrophotometric analysis. In short, it runs like this:
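In vitro transcription assay with E. coli RNA polymerase on a Kool NC-45 RNAP template. Activity was reported as IC50 or as percentage inhibition at 100 μM compound.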

Assay [4] has as its system Staphylococcus aureus. In words: Antibacterial activity against Staphylococcus aureus SH1000 expressing rsbU gene. Type of assay: functional. A digest of the protocol: (§1)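 MICs by standard susceptibility testing per British Society for Antimicrobial Chemotherapy guidelines, run in triplicate. For the PMBN lines, tests were repeated with polymyxin B nonapeptide added as an outer-membrane permeabilizer.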

The subject of assay [5] is Bacillus subtilis. Kind of assay: Antibacterial activity against Bacillus subtilis 1S34. Type of assay: functional. In short, it runs like this:
as §1

Assay [6] relates to Escherichia coli. In words: Antibacterial activity against Escherichia coli 1411 expressing lacI3, lacZ118, proB, trp, nalA, rpsL. Type of assay: functional. In short, it runs like this: as §1
Assay [7] relates to Escherichia coli. In words: Antibacterial activity against kanamycin-resistant,acrAB::Tn903 deficient Escherichia coli SM1411 expressing lacI3, lacZ118, proB, trp, nalA, rpsL. Type of assay: functional.
Assay [8] has as its system Staphylococcus aureus. In words: Antibacterial activity against Staphylococcus aureus SH1000 expressing rsbU gene in the presence of polymyxin B nonapeptide. It is filed as functional. In short, it runs like this: as §1
In assay [9] the test system is Bacillus subtilis. Kind of assay: Antibacterial activity against Bacillus subtilis 1S34 in the presence of polymyxin B nonapeptide. It is filed as functional. In short, it runs like this: as §1
In assay [10] the test system is Escherichia coli. In words: Antibacterial activity against Escherichia coli 1411 expressing lacI3, lacZ118, proB, trp, nalA, rpsL in the presence of polymyxin B nonapeptide. Type of assay: functional. In short, it runs like this: as §1
Assay [11] deals with Escherichia coli. Kind of assay: Antibacterial activity against kanamycin-resistant,acrAB::Tn903 deficient Escherichia coli SM1411 expressing lacI3, lacZ118, proB, trp, nalA, rpsL in the presence of polymyxin B nonapeptide. It is filed as functional.
Assay [12] in a line: Inhibition of DNA dependent RNA polymerase.
A short description of assay [13]: Inhibition of malate dehydrogenase at 100 uM. In short, it runs like this:
(§2)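 Counter-screens for promiscuous inhibition using malate dehydrogenase and chymotrypsin enzyme assays. Activity was reported as percentage inhibition at 100 μM compound.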

The test system of a further assay is Saccharomyces cerevisiae. Kind of assay: Inhibition of yeast RNA polymerase 2 at 100 uM. A digest of the protocol: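 Selectivity assay against yeast RNA polymerase II. Activity was reported as percentage inhibition at 100 μM compound.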
Assay [14] is described as follows: Inhibition of chymotrypsin at 100 uM. A digest of the protocol: as §2

Converted amounts (≈) assume the structure as drawn. Bounds are passed on as bounds.

The IC50 is the concentration needed to halve the response being measured. Broadly, the MIC is the smallest concentration in the dilution series that meets the test's criterion for growth inhibition. Take `CCCC/C(C)=C/C=C(\C)C(=O)c1c(O)cc([C@H](C)CC/C=C/NC(=O)OC)oc1=O` [MYXOPYRONIN B]: the IC50 in assay [1] is 0.92 µM; in assay [3] it was 46.5 µM. Also, the MIC was 1 µg/mL (≈ 2.32 µM) against Staphylococcus aureus [2]; over 256 µg/mL in the assay on Staphylococcus aureus [4]; over 256 µg/mL against Bacillus subtilis [5]; over 256 µg/mL with Escherichia coli [6]; over 256 µg/mL in the assay with Escherichia coli [7]; over 256 µg/mL in the assay on Staphylococcus aureus [8]. Further, the MIC in the assay on Bacillus subtilis [9], in the assay on Escherichia coli [10] and with Escherichia coli [11] was over 256 µg/mL throughout.

Turning to `CCCC/C(C)=C/C=C(\C)C(=O)c1c(O)cc(CCC/C=C/NC(=O)OC)oc1=O` [DESMETHYL MYXOPYRONIN B], the MIC was 4 µg/mL (≈ 9.58 µM) against Staphylococcus aureus [2]; over 256 µg/mL against Staphylococcus aureus [4]; over 256 µg/mL against Bacillus subtilis [5]; over 256 µg/mL against Escherichia coli [6]; over 256 µg/mL in the assay on Escherichia coli [7]; over 256 µg/mL in the assay with Staphylococcus aureus [8]. Moreover, the MIC with Bacillus subtilis [9], with Escherichia coli [10] and in the assay with Escherichia coli [11] was over 256 µg/mL in each case. The compound also gave an IC50 in assay [12] of 0.34 µM.

In general, inhibition refers to the drop in the measured response relative to a control, in per cent. A high value points to a strong effect. Turning to `NS(=O)(=O)c1ccc(C(=O)Nc2ccc(-n3ccnc3)nc2)cc1`, half-maximal inhibition in assay [3] (IC50) required 18.9 µM. The inhibition in [13] was found to be 0.5%; in the assay with Saccharomyces cerevisiae it was 14.7%; in assay [14] it was 0%. The MIC against Staphylococcus aureus [4], against Bacillus subtilis [5], against Escherichia coli [6], in the assay with Escherichia coli [7], with Staphylococcus aureus [8] and in the assay with Bacillus subtilis [9] was over 256 µg/mL throughout. Further, the minimal inhibitory concentration (MIC) in the assay on Escherichia coli [10] and in the assay on Escherichia coli [11] was over 256 µg/mL throughout.

Source of the values: ChEMBL document CHEMBL2016480, “Structure-based ligand design of novel bacterial RNA polymerase inhibitors” (ACS Med Chem Lett, 2011).
